A selection: hits, their analogues and other compounds. The true share with any hit is near 2.9%.
HCV core dimer = inhibitors of HCV core protein dimerization, primary screen, biochemical, TR-FRET, high-throughput | TR-FRET GST/Flag-core106 dimerization, 1536-well | AID 1899, 2009 | 300,000 compounds, 0.33% hits | inhibition, % at 5 µM;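 active means inhibition above the mean of all tested compounds plus 3 SD, set per screening campaign, cut at about 45% in these data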
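Assay system: tagged HCV core106 pair (GST and Flag); medium: KF-containing HEPES buffer, pH 7.45, DTT, CHAPS, BSA; also added: Eu donor and XL665 acceptor anti-tag antibodies; dosing: 5 µM single dose; timing: compound-protein-antibody incubation 4 h at 22.5 °C; signal: TR-FRET 671 and 617 nm emission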
PRMT1 inh = PRMT1 methyltransferase inhibitors, primary screen, biochemical, fluorescence polarization; Protein arginine N-methyltransferase 1 (Homo sapiens), Q99873; recombinant PRMT1, activity-based probe fluorescence polarization; 370,000 compounds, 1.3% hits; inhibition, % at 2.79 µM;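 active means inhibition above about 21% made by adding two undisclosed values, limit read from the data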
A3A deaminase = APOBEC3A ssDNA deaminase inhibitors, primary screen, selectivity assay for APOBEC3G inhibitor project, biochemical, FAM/TAMRA oligo cleavage fluorescence; DNA dC->dU-editing enzyme APOBEC-3A (Homo sapiens), P31941; recombinant A3A, FAM/TAMRA ssDNA deamination fluorescence; inhibition, % at 20 µM; 330,000 compounds, 0.41% hits; AID 493011, 2011;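 active means at least 40% inhibition at 20 µM here, with at most 30% in a related deaminase screen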;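 further: plate controls were A3A with DMSO for no effect and wells lacking A3A enzyme for full effect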
NS3 helicase inh = inhibitors of HCV NS3 helicase, primary screen, biochemical, Cy5 molecular beacon fluorescence. Hepatitis C virus NS3 helicase. 290,000 compounds, 0.56% hits. AID 1800, 2009. NS3 helicase DNA unwinding. inhibition, % at 10.9 µM;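 active means inhibition above the mean of all tested compounds plus 3 SD, set per campaign, cut at about 35% in these data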;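 further: 0% = DMSO wells and 100% = thioflavine S control wells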
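Assay system: hepatitis C virus NS3 helicase domain fragment enzyme. Also added: annealed dual-labelled DNA beacon duplex, ATP-started. Timing: 1 h reaction at 25 °C, ATP-initiated. Technique: Cy5 fluorescence at 0 and 60 min, beacon hairpin quenching. Evaluation: % inhibition of unwinding. Replication: one well per compound.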
APOBEC3G inh = APOBEC3G DNA deaminase inhibitors, primary screen, biochemical, fluorescence, single-stranded DNA substrate, uHTS; DNA dC->dU-editing enzyme APOBEC-3G (Homo sapiens), Q9HC16; recombinant A3G, ssDNA deamination FAM/TAMRA fluorescence; inhibition, % at 20 µM; 330,000 compounds, 0.28% hits;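 active means inhibition of at least 40% at 20 µM, with no more than 30% in the related APOBEC3A deaminase screen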;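 further: plate controls were DMSO wells with A3G for no effect and wells lacking A3G enzyme for full effect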
ABHD5 PLIN5 PPI = ABHD5-PLIN5 interaction inhibitors, primary screen, cell lysate, split luciferase complementation, luminescence; inhibition, % at 4 µM; Split G. princeps luciferase complementation, 4 h; Perilipin-5 (Homo sapiens) + 1-acylglycerol-3-phosphate O-acyltransferase ABHD5 (Homo …; 360,000 compounds, 0.78% hits;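 active means inhibition above the mean inhibition across every tested compound plus 3 SD, cut at about 22% in these data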;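 further: 0% = DMSO only wells and the 100% control is not disclosed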
Target sequence (Q00G26 whole entry, looked up): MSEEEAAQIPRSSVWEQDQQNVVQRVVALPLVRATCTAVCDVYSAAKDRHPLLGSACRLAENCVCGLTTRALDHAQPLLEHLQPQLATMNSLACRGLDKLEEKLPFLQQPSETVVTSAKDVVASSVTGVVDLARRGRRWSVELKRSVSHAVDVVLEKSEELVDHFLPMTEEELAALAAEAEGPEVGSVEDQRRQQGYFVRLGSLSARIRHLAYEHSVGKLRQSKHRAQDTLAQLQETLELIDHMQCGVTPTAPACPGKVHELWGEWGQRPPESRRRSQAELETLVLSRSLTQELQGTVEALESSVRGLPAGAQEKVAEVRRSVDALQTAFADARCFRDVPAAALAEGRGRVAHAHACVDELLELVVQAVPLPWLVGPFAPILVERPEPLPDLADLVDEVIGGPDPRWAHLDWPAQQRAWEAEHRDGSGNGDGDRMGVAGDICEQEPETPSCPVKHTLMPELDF
Target sequence (Q8WTS1 whole entry, looked up): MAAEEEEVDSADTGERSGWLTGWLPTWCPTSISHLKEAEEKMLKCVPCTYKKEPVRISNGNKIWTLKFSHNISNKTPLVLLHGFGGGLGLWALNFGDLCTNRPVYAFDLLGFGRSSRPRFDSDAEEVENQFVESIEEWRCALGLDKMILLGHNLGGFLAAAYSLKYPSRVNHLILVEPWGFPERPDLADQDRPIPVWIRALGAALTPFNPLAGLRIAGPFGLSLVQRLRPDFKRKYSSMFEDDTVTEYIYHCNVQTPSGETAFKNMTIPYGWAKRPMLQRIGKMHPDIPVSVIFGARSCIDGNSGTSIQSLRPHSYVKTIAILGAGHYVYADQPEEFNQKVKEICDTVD
PRMT1 confirm = PRMT1 methyltransferase inhibitors, confirmation, biochemical, fluorescence polarization, triplicate; shares compounds with PRMT1 inh; recombinant His-PRMT1, activity-based probe fluorescence polarization; inhibition, % at 2.79 µM; 3,300 compounds, 42% hits; AID 687036, 2013;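 active means mean inhibition across replicates above the hit cutoff derived for the earlier primary screen, cut at about 22% in these data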
Starred values were filed as active, the others as inactive; · = no result given.

SMILES	HCV core dimer	PRMT1 inh	A3A deaminase	NS3 helicase inh	APOBEC3G inh	ABHD5 PLIN5 PPI	PRMT1 confirm
CCCCNC(=O)c1ccc2nc(-c3ccco3)c(-c3ccco3)nc2c1	49.7*	41.5*	58.9	19.8	41.4	13.5	48.1*
CC(=O)c1ccc(NC(=O)CSc2ccc(-c3ccc(-n4cccn4)cc3)nn2)cc1	-1.8	-1.5	0.9	·	0.1	-0.8	·
COc1ccc(S(=O)(=O)N(C)C)cc1NC(=O)c1ccc(OCC(=O)N2CCOCC2)c(OC)c1	0.8	5.0	17.4	·	-7.6	4.7	·
Cc1ccc(Cl)cc1N1C(=O)CC(Sc2ncccn2)C1=O (centres undefined)	-10.7	31.8*	-1.9	0.0	-4.1	-4.7	-0.4
O=[N+]([O-])c1ccc2c(c1)C(O)n1ncnc1S2 (centres undefined)	-3.1	5.3	-4.2	15.7	-9.8	2.5	·
COc1ccc(CC(=O)NNC(=O)c2cnccn2)cc1	-2.5	2.1	1.2	-1.8	-3.3	3.8	·
COc1ccc(-c2n[nH]c(=S)n2N)c(OC)c1	-5.5	-2.8	-5.7	0.0	14.6	2.3	·
O=C(O)CNC(=O)CC1S/C(=N/N=C2\CSC(=O)N2)NC1=O (centres undefined)	1.1	38.3*	-1.2	3.7	-4.6	-21.1	21.6*
Cc1c(Cl)cnn1CC(=O)NC1C(=O)N2C(C(=O)O)=C(CSc3nnnn3C)CSC12 (centres undefined)	3.1	62.5*	17.7	20.0	-8.7	9.3	34.6*
NCC(O)CN(c1ccccc1)c1ccccc1 (centres undefined)	-3.6	-3.2	-4.1	-8.3	-4.5	-3.4	·
CCOC(=O)c1csc(NC(=O)c2ccc3c(c2)OCCO3)n1	6.7	·	-2.9	2.2	-3.4	9.1	·
COCCNc1nc(-c2ccccc2F)c2sc(-c3ccccc3)cc2n1	·	3.5	·	·	·	-6.6	·
CCCCN1CC(COCc2ccccc2)Oc2cccc(NCc3cc(OC)c(OC)c(OC)c3)c2S1(=O)=O (centres undefined)	·	-0.2	·	·	·	·	·
O=C(NCCCN1CCCC1)c1ccc2c(c1)N(Cc1ccc(F)cc1)C(=O)c1ccccc1S2=O (centres undefined)	-5.7	-0.3	-1.0	-30.7	-0.9	4.8	·
O=C(OCCN1C(=O)c2cccc3c(N4CCOCC4)ccc(c23)C1=O)c1ccccc1Cl	2.0	77.9*	·	10.0	·	-3.2	64.7*
Cc1cc(C)c(C(=O)COc2cccnc2[N+](=O)[O-])cc1C	15.7	37.5*	4.0	-0.7	-0.6	-2.9	50.7*
COC(=O)/C(=C\C(=O)c1ccccc1)Nc1ccc(OC)cc1	1.0	2.6	-4.4	3.6	-1.3	1.5	·
Cc1cc[n+](-c2[nH]c(=O)sc2/C=N/NC([S-])=Nc2ccccc2)cc1C	6.5	56.0*	-1.6	-8.2	-6.8	-10.8	25.5*
CCOC(=O)CC(=O)CSCC(=O)Nc1ccc(C)cc1	2.1	39.5*	-4.7	-0.9	-4.2	-1.3	31.8*
CCNC(COC(=O)c1ccc([N+](=O)[O-])cc1)C1CCCCC1 (centres undefined)	·	-2.2	·	·	·	-11.9	·
COc1ccc(S[C@]2(C(=O)N3CCOCC3)CC(=O)N(C(=O)C3CC3)[C@@H]2c2ccc(OC)cc2)cc1	·	36.2*	·	·	·	·	27.0*
CCC(CO)Nc1cccc2c1S(=O)(=O)N(Cc1cn(Cc3ccc(F)cc3)nn1)Cc1ccccc1O2 (centres undefined)	·	-0.4	·	·	·	·	·
O=C1NC(=O)C2(CCc3ccccc32)N1 (centres undefined)	-5.6	-1.2	-5.4	15.6	2.0	3.2	·
COc1ccc(N2C(=O)CC(N3CCCCC3)C2=O)cc1 (centres undefined)	-3.1	80.0*	-4.2	3.2	-17.4	13.8	-0.1
COc1ccc(-c2ccc3c(n2)CCCN3S(=O)(=O)c2ccc(C#N)cc2)cc1	·	45.0*	·	·	·	·	26.1*
SMILES	HCV core dimer	PRMT1 inh	A3A deaminase	NS3 helicase inh	APOBEC3G inh	ABHD5 PLIN5 PPI	PRMT1 confirm
Cc1onc(-c2ccc(Cl)cc2)c1-c1ccn(S(=O)(=O)c2cccc(Cl)c2)n1	·	-5.4	·	·	·	·	·
CCOC(=O)N1CCN(S(=O)(=O)N2CCCC(C(=O)NCc3ccc(C)cc3)C2)CC1 (centres undefined)	·	-3.0	·	·	·	3.5	·
CC(C)c1[nH]nc2c1C(c1ccc(F)cc1)N(Cc1ccccc1)C2=O (centres undefined)	·	-0.1	·	·	·	·	·
CCOc1ccc(C2C(C(=O)c3ccc(C)o3)=C(O)C(=O)N2c2cc(C)on2)cc1OC (centres undefined)	-5.4	4.8	-7.5	18.4	-3.4	-11.4	·
O=C1Nc2ccccc2C(=O)C1(Cl)Cc1ccccc1 (centres undefined)	-2.9	93.0*	2.4	11.8	17.1	12.4	87.3*
CC(=O)C(Sc1nc(N(C)C)nc(N(C)C)n1)C(=O)Nc1ccccc1 (centres undefined)	-0.5	4.6	-1.2	-5.8	-4.3	-3.5	·
O=C1Nc2ccccc2N=C(c2ccc3c(c2)OCO3)C1N(CCc1ccccc1)C(=O)CSc1ncccn1 (centres undefined)	·	12.6	·	·	·	-5.5	·
CCc1ccc(-c2csc(NC(=O)C3=NN(c4ccccc4)C(=O)CC3)n2)cc1	42.3	-1.8	9.8	10.3	-6.3	7.2	·
O=C(c1cc(O)c(O)c([N+](=O)[O-])c1)c1ccccc1F	7.8	34.8*	-3.0	·	-5.8	10.3	11.7
CC(=O)Nc1ccc(S[C@@H](CCN2CC[C@H](C(C)(C)C)CCC2=O)c2ccccc2)cc1	·	44.9*	-1.1	·	-6.1	-8.8	60.6*
CC1=C(O)C(=O)C(C2=C(O)C(=O)C(C)=C(O)C2=O)=C(O)C1=O	·	28.5*	·	·	·	9.6	34.4*
CCCn1c(CN2CCN(C(=O)c3ccco3)CC2)nc2cc(S(=O)(=O)N(C)C)ccc21	·	4.9	-1.0	·	-0.7	5.2	·
CCOC(=O)NC(=O)C(/C=N/c1sccc1C(=O)OC)=C(\C)O	-0.2	45.0*	-1.8	-10.2	-5.8	3.7	0.1
COCCn1c(C)cc(C(=O)COc2cccnc2[N+](=O)[O-])c1C	-2.0	2.1	1.1	10.7	-1.8	-1.0	·
CCCCCCC(=O)N(O)C1CC(=O)N(c2ccc(Cl)cc2)C1=O (centres undefined)	7.7	50.9*	-4.9	4.0	40.5*	6.1	84.1*
S=c1[nH]nc(-c2cc(-c3ccccc3)n[nH]2)n1/N=C/c1cccs1	-1.9	27.7*	-1.5	-9.6	21.2	-10.5	30.9*
COC(=O)CC1=C(c2ccc([N+](=O)[O-])cc2)CCC1=O	·	59.7*	·	·	·	16.2	1.1
O=[N+]([O-])c1ccc(N=NN(CCO)CCO)cc1	-10.0	-0.6	4.5	4.9	-0.4	-5.3	·

Source: PubChem
